The values below come from ChEMBL document CHEMBL1141660, “Synthesis and antimycobacterial evaluation of substituted pyrazinecarboxamides” (Eur J Med Chem, 2008).

Test [1] relates to Chlorella vulgaris. Nature of the test: Antialagal activity against Chlorella vulgaris Beji assessed as reduction in chlorophyll content after 7 days. The class given is functional, organism-based. As to conditions: 168 h. The procedure, abridged:
(§1)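 Chlorella cultures with compound added from DMSO (final ≤0.25%), against controls carrying the same DMSO level. Chlorophyll content was read relative to the control. Results are given either as IC50 (concentration giving a 50% drop in chlorophyll) or as percent of control across the 0.83–100 concentration range, with S.D.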

Test [2] deals with Mycobacterium tuberculosis. The test can be described thus: Antimicrobial activity against Mycobacterium tuberculosis H37Rv ATCC 27294 at 6.25 ug/mL by microplate alamar blue assay. It is filed as functional.
Test [3] is described as follows: Inhibition of photosynthetic electron transport in Spinacia oleracea chloroplasts assessed as photoreduction of 2,6-dicholorophenol-indophenol measured by decrease in oxygen evolution rate. It is filed as functional. The procedure, abridged: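 Chloroplast suspension (chlorophyll 30 mg/L) in 0.02 mol/L phosphate buffer, pH 7.2, with 0.4 mol/L sucrose, 0.005 mol/L MgCl2 and 0.015 mol/L NaCl. Samples were lit by a halogen lamp (~100 W/m², 10 cm, 4-cm water filter) at 22 °C. Electron transport was followed as DCPIP photoreduction. IC50 is the molar concentration halving oxygen evolution versus the untreated control.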

Test [4] deals with Chlorella vulgaris. Nature of the test: Antialagal activity against Chlorella vulgaris Beji assessed as reduction in chlorophyll content after 7 days at 0.83 to 100 umol/L. It is filed as functional. Details: scale not given: the % may be the effect or the level left. The method, boiled down: as §1
Test [5] concerns Mycobacterium tuberculosis. Nature of the test: Antimicrobial activity against Mycobacterium tuberculosis H37Rv ATCC 27294 by microplate alamar blue assay. The class given is functional.
Test [6] is described as follows: Selectivity index, ratio of MIC Mycobacterium tuberculosis H37Rv ATCC 27294 to IC50 for african green monkey Vero cells. The class given is functional.
The next test has as its system Vero. The test can be described thus: Cytotoxicity against african green monkey Vero cells after 72 hrs by MTT assay. The note with it: Chlorocebus sabaeus. It is filed as cell-based. The procedure, abridged:
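Secondary screen in VERO cells. Viability was read with the CellTiter 96 non-radioactive cell proliferation assay.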

Test [7] deals with Trichophyton mentagrophytes. The test can be described thus: Antifungal activity against Trichophyton mentagrophytes after 120 hrs. It is filed as functional.
The test system of test [8] is Trichophyton mentagrophytes. Nature of the test: Antifungal activity against Trichophyton mentagrophytes after 72 hrs. The class given is functional.

Structures are written as SMILES. Values after ≈ are worked out from the molar mass of the structure shown.

On to `O=C(Nc1cccc(C(F)(F)F)c1)c1cncc(Cl)n1`, for which the half-maximal inhibitory concentration (IC50) in the test with Chlorella vulgaris [1] was determined as 12.1 µM; in test [3] it was 229 µM. At 6.25 µg/mL the inhibition in test [2] was 77%.
`Cc1ccc(NC(=O)c2cnccn2)cc1`: the results for the IC50 (with Chlorella vulgaris [1]; in test [3]) were 70.9 µM and 1480 µM, respectively. This compound had an inhibition at 6.25 µg/mL in test [2] of 86%.
For `CC(C)(C)c1ncc(C(=O)Nc2cc(O)ccc2Cl)nc1Cl`, the Activity in the test on Chlorella vulgaris [4] was found to be 98%. For the same compound, testing at 6.25 µg/mL in [2] gave an inhibition of 0%. Besides, the IC50 in test [3] stood at 625 µM.
For the compound `Cc1ccc(NC(=O)c2cncc(Cl)n2)cc1`, the IC50 is 37.4 µM in the test on Chlorella vulgaris [1] and 1520 µM in [3]. Moreover, the inhibition at 6.25 µg/mL in [2] came to 71%.
For `CC(C)(C)c1cnc(C(=O)Nc2ccc(F)cc2)cn1`, the Activity with Chlorella vulgaris [4] was 94.5%. This compound yielded an inhibition at 6.25 µg/mL in test [2] of 25%. In addition, the IC50 in test [3] came to 524 µM.
The like results for `Cc1ccc(NC(=O)c2cnc(C(C)(C)C)c(Cl)n2)cc1` were, in that order, 92.9%, 0% and 73 µM.
Regarding `O=C(Nc1ccc(F)cc1)c1cncc(Cl)n1`, the IC50 in the test on Chlorella vulgaris [1] is 32.3 µM; in test [3] it was 384 µM. For the same compound, at 6.25 µg/mL the inhibition in [2] was 44%.
Take `O=C(Nc1ccccc1C(F)(F)F)c1cncc(Cl)n1`: the Activity in the test on Chlorella vulgaris [4] came to 87.8%. This compound also showed an inhibition at 6.25 µg/mL in test [2] of 26%. The 50% inhibitory concentration (IC50) in test [3] was 557 µM.
With `O=C(Nc1ccccc1C(F)(F)F)c1cnccn1`, the Activity with Chlorella vulgaris [4] came out at 91.7%. In [2], this compound showed an inhibition at 6.25 µg/mL of 31%. The IC50 in test [3] came out at 376 µM.
With `Cc1ccc(NC(=O)c2cnc(C(C)(C)C)cn2)cc1`, the Activity in the test with Chlorella vulgaris [4] worked out at 91.8%. This compound also came in with an inhibition at 6.25 µg/mL in test [2] of 61%. In addition, the concentration for half-maximal inhibition (IC50) in [3] was found to be 164 µM.
As for `CC(C)(C)c1ncc(C(=O)Nc2cccc(C(F)(F)F)c2)nc1Cl`, in test [5], the minimal inhibitory concentration (MIC) turned out to be 3.13 µg/mL (≈ 8.75 µM). Besides, the Activity with Chlorella vulgaris [4] was 90.1%. Besides, the Ratio in [6] is above 3.2. In test [2], 6.25 µg/mL produced 95% inhibition. The 50% inhibitory concentration (IC50) in [3] is 173 µM; in the test with Vero, above 10 µg/mL.
With `CN(C)C(=O)Nc1ccc(Cl)c(Cl)c1` [DCMU], the IC50 stood at 7.3 µM in the test with Chlorella vulgaris [1] and 1.9 µM in [3].
As for `CC(C)(C)c1ncc(C(=O)Nc2ccccc2C(F)(F)F)nc1Cl`, the Activity in the test with Chlorella vulgaris [4] came out at 94.4%. Further, the inhibition at 6.25 µg/mL in [2] came to 6%. Also, the 50% inhibitory concentration (IC50) in [3] worked out at 205 µM.
`CC(C)(C)c1ncc(C(=O)Nc2ccc(F)cc2)nc1Cl`: in the test with Chlorella vulgaris [4], the Activity stood at 101.6%. At 6.25 µg/mL the inhibition in test [2] was 15%. Also, in test [3], the IC50 stood at 103 µM.
For `O=C(Nc1ccc(F)cc1)c1cnccn1`, in that order: 89.9%, 0% and 480 µM.
Regarding `O=C(Nc1cc(O)ccc1Cl)c1cnccn1`, the Activity with Chlorella vulgaris [4] is 97.1%. In test [2], this compound returned an inhibition at 6.25 µg/mL of 0%. Besides, the IC50 in [3] came out at 722 µM.
As to `CC(C)(C)c1cnc(C(=O)Nc2ccccc2C(F)(F)F)cn1`, the results for the IC50 (in the test with Chlorella vulgaris [1]; in test [3]) were 32.9 µM and 55 µM, respectively. In test [2], this compound had an inhibition at 6.25 µg/mL of 7%.
For the compound `CC(C)(C)c1cnc(C(=O)Nc2cc(O)ccc2Cl)cn1`, the Activity in the test on Chlorella vulgaris [4] is 122%. In test [2], this compound returned an inhibition at 6.25 µg/mL of 0%.
As to `CC(C)(C)c1cnc(C(=O)Nc2cccc(C(F)(F)F)c2)cn1`, the MIC in test [7] and in test [8] was 62.5 µM (≈ 20.2 µg/mL) in each case. The Activity in the test on Chlorella vulgaris [4] is 85.2%. This compound also returned an inhibition at 6.25 µg/mL in [2] of 23%. Moreover, the 50% inhibitory concentration (IC50) in [3] worked out at 283 µM.
`O=C(Nc1cc(O)ccc1Cl)c1cncc(Cl)n1`: the Activity with Chlorella vulgaris [4] came out at 103%. The inhibition at 6.25 µg/mL in test [2] amounted to 15%. In [3], the half-inhibitory concentration (IC50) turned out to be 624 µM.
For `O=C(Nc1cccc(C(F)(F)F)c1)c1cnccn1`, inhibition of growth in test [5] (MIC) required 6.25 µg/mL (≈ 23.4 µM). The Activity in the test with Chlorella vulgaris [4] stood at 91.5%. Besides, the Ratio in test [6] is listed as above 10. The inhibition at 6.25 µg/mL in [2] was 99%. The figures for the concentration for half-maximal inhibition (IC50) (in [3]; in the test with Vero) were 130 µM and above 62.5 µg/mL, respectively.
Turning to `NC(=O)c1cnccn1` [PYRAZINAMIDE], the MIC in test [5] is 12.5 µg/mL (≈ 102 µM).
